HGIII-sPLA2 inh = Inhibits HGIII-sPLA2 liposome hydrolysis, primary screen; Q9NZ20; QFRET BODIPY PC-A2 liposome hydrolysis, fluorescence; inhibition, % at 12.2 µM; 370,000 tested, 0.56% active; AID 743126;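 active = inhibition above mean plus 3 SD of compounds lying within the high and low control bounds, cut at about 19% in these data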
PLC-beta3 inh = PLC-beta3 (human) inhibition, primary screen; 370,000 tested, 0.18% active; Q01970; Purified PLC-beta3, fluorogenic substrate, fluorescence; inhibition, % at 12.2 µM; in the data active = inhibition above about 11%
procasp3 activ = procaspase-3 (human) activation. P42574. AID 463141. recombinant procaspase-3 D3A, Ac-DEVD-pNA absorbance 405 nm. activation, % at 8.5 µM. 330,000 tested, 0.11% active;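 active = activation above the mean of all tested compounds plus 3 SD, cut at about 21% in these data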
Target sequence (P42574 whole entry D9A/D28A/D175A): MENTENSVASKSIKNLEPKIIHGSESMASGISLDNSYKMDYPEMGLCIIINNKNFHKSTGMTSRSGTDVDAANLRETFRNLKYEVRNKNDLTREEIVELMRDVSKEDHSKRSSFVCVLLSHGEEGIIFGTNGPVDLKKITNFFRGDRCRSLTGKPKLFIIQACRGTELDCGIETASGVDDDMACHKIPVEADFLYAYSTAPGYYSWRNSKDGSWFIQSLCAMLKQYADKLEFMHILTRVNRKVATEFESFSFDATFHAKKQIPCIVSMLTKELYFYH
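Assay system: Procaspase-3 D3A mutant, all three cleavage aspartates alanine. Buffer or medium: Zinc-free HEPES saline buffer with Triton X-100. Times: 1 h compound preincubation, 2 h substrate hydrolysis at 25 °C. Measured by: 405 nm absorbance of p-nitroaniline, reads at 0 and 120 min. Read-out basis: percent activation relative to control range. Replicates: singlicate.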
proCasp7 act = counter-screen: procaspase-7 (human) activation. 330,000 tested, 0.093% active. recombinant procaspase-7, Ac-DEVD-pNA absorbance 405 nm; D23A/D198A/D206A triple mutant, cannot self-cleave; scale: DMSO 0, 5 µM enzyme 100. activation, % at 8.5 µM. AID 463210. P55210;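 active = percent activation above the screen-wide mean plus 3 SD, cut at about 25% in these data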
Target sequence (P55210 whole entry D23A/D198A/D206A): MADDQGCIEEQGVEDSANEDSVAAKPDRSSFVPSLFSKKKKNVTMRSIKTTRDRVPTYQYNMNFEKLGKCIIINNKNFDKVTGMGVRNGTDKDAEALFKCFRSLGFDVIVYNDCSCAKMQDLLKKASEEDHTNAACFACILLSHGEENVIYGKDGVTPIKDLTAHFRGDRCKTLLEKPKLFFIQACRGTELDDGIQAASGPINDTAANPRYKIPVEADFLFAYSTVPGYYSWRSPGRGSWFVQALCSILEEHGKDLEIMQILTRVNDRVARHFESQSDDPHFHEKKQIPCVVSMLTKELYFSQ
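Replicates: singlicate. Assay system: Procaspase-7 triple mutant (PC-7 D3A). Signal: 405 nm absorbance of p-nitroaniline. Times: 1 h preincubation, 2 h reaction. Buffer or medium: Zinc-free HEPES pH 7.4 with 300 mM NaCl, 0.01% Triton X-100. Also added: DEVD-pNA substrate. Benchmarks: DMSO wells as 0%, DMSO with 5 µM added PC-7 as 100%.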
PLCg1 inh = blocks human PLC-gamma1 enzyme activity | P19174 | purified PLC-gamma1, fluorogenic substrate, fluorescence | inhibition, % at 12.2 µM | 370,000 tested, 0.84% active | AID 720700; in the data active = inhibition above about 9.5%
Arr AP2 block = inhibitors of human beta-arrestin and AP2 interaction | inhibition, % at 10 µM | FITC-arrestin peptide / GST-AP2 beads, flow cytometry; AP2 beta2 appendage carries R879A mutation | 340,000 tested, 0.31% active;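 active = inhibition above a set limit, near 3 SD of compounds lacking own fluorescence, cut at about 54% in these data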
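Material – GST-tagged AP2 beta2-adaptin appendage (R879A) on 4 µm glutathione beads · Probe or stimulus – fluorescein-tagged arrestin peptide at 50 nM final · Timing – 12 min plus 1 h, RT · Detection – bead flow cytometry, FITC channel · Read-out basis – inhibition as reduced fluorescein signal on beads, percent · Medium – PBS plus Tween 20 (0.05%) and BSA (0.1%)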
hGIII sPLA2 conf = human GIII-sPLA2 inhibition, confirmation. shares compounds with HGIII-sPLA2 inh. inhibition, % at 12.2 µM. recombinant hGIII-sPLA2, BODIPY PC-A2 QFRET fluorescence. 2,000 tested, 34% active;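 active = mean inhibition across triplicates above the hit cutoff set in the earlier primary screen, cut at about 19% in these data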
535nm interf = optically interferes with 535nm fluorescence in sPLA2 counter-screen | shares compounds with HGIII-sPLA2 inh | BODIPY FL product fluorescence interference, QFRET | inhibition, % at 12.2 µM | 2,000 tested, 8.5% active | AID 743282;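 active = average inhibition above the solvent-only control mean plus 3 SD, cut at about 6% in these data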
535nm interf DR = interferes with 535nm fluorescence in dose response counter-screen | BODIPY FL product fluorescence interference, cell-free | shares compounds with HGIII-sPLA2 inh | AID 743455 | IC50, µM | 240 tested, under 10 active;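 active = IC50 at or below 10 µM; inactive = IC50 above 10 µM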
Numbers stand for hits; - = inactive; . = no result shown. The list is not random: actives were taken first. Their share in the collection is about 1.9%.

SMILES | HGIII-sPLA2 inh | PLC-beta3 inh | procasp3 activ | proCasp7 act | PLCg1 inh | Arr AP2 block | hGIII sPLA2 conf | 535nm interf | others
CCOC(=O)N1CCN(C(=O)c2ccc3c(=O)n(-c4ccccc4F)c(=S)[nH]c3c2)CC1 | - | - | - | - | - | - | . | .
COCCNC(=S)N(C)[C@H]1C[C@H]2c3[nH]c4c(-c5cccc(C)c5)cccc4c3CCN2C[C@H]1[C@H](C)O | - | - | . | . | - | . | . | .
CCN(CC)c1ccc(C(=C2C=CC(=[N+](CC)CC)C=C2)c2ccc(N(CC)CC)cc2)cc1 | 60 | - | . | . | - | 90 | 61 | - | 535nm interf DR=-
COC(=O)[C@]12C[C@H](CC(=O)NCCC(C)C)C(=O)N(CCc3ccc(OC)c(OC)c3)C1=C[C@H](C1CCCC1)O[C@@H]2C | - | - | . | . | - | . | . | .
NC(c1csc(Nc2cc(Oc3ccccc3)ncn2)n1)c1ccccc1Cl (stereo not given) | 21 | - | . | . | - | . | - | -
N#CCC(=O)Nc1ccc(C(=O)OCC(=O)C23CC4CC(CC(C4)C2)C3)cc1 | - | - | - | - | - | - | . | .
CC(=O)c1cc(CN2C(=O)CCC2=O)cs1 | 20 | - | - | - | - | - | - | -
CCc1cc2c(=O)[nH]c(Cc3ccc(OC)cc3)nc2s1 | - | - | - | - | - | - | . | .
CCOc1ccc(-n2c(SCC(=O)Nc3ccc(Oc4ccccc4)cc3)nnc2-c2ccncc2)cc1 | - | - | . | . | - | . | . | .
CCN(CC)c1ccc(C(=O)NNC(=O)CCNC(=O)c2ccccc2)cc1 | - | - | - | - | - | - | . | .
C=CCNC(=O)COc1cc(C)ccc1C | 20 | - | - | - | - | - | - | -
Cc1cccc(-n2c(-c3ccoc3C)n[nH]c2=S)c1 | 20 | - | - | - | - | - | 36 | - | 535nm interf DR=-
COC(=O)C1CN(Cc2cn(Cc3ccc(Cl)cc3)nn2)CCS(=O)(=O)N1Cc1ccc(C)cc1 (stereo not given) | - | - | . | . | - | . | . | .
COc1ccc2c(c1)OC[C@H]1[C@H]2N2C(=O)c3cc(F)ccc3NC(=O)[C@@]2(C)[C@H]1c1ccccc1 | 35 | - | - | - | - | - | - | -
COC(=O)[C@]12C[C@H](CC(=O)NCc3ccccc3)C(=O)N(Cc3ccc(Cl)cc3Cl)C1=C[C@H](COCc1ccccc1)O[C@@H]2C | - | - | . | . | - | . | . | .
CCOC(=O)C1=NOC(C(C)=O)(C(=O)NC2CCCC2)C1 (stereo not given) | - | - | . | . | - | . | . | .
C/C(=C1/SC(N2CCOCC2)=NC1=O)c1ccc(Cl)cc1 | - | - | - | - | - | - | . | .
CCCCN(CC)CCCNC(=O)c1ccc2c(c1)N(CC)C(=O)c1ccccc1S2(=O)=O | - | - | - | - | - | - | . | .
COC(=O)C1=CC[C@@H](NC(=O)OC(C)(C)C)[C@H](O)[C@H]1O[Si](C)(C)C(C)(C)C | - | - | . | . | - | . | . | .
CN(C)c1ccc(C(C(=O)NC2CCCC2)N(C(=O)c2csnn2)C2CC2)cc1 (stereo not given) | - | - | - | - | - | - | . | .
CNC(=S)N/N=C/c1cc(Br)cc(Br)c1O | 44 | - | - | - | - | - | 51 | - | 535nm interf DR=-
COc1cc([N+](=O)[O-])c(OC)cc1SCc1n[nH]c(=S)n1-c1ccc(C)cc1 | 19 | - | - | - | - | - | 22 | -
COc1ccc(C2CC(c3ccncc3)=NN2c2ccc(S(N)(=O)=O)cc2)cc1 (stereo not given) | - | - | - | - | - | - | . | .
NC(Cc1ccc(Cl)cc1)c1csc(Nc2cc(Oc3ccccc3)ncn2)n1 (stereo not given) | 27 | - | . | . | - | . | 20 | -
C=CCNC(=O)CN(C(=O)c1ccncn1)c1cccc(Br)c1 | - | - | . | . | - | . | . | .
SMILES | HGIII-sPLA2 inh | PLC-beta3 inh | procasp3 activ | proCasp7 act | PLCg1 inh | Arr AP2 block | hGIII sPLA2 conf | 535nm interf | others
C[C@H]1CN(c2ccc(N3CCNC[C@@H]3C)cc2C#N)CCN1Cc1ccccc1 | - | - | . | . | - | . | . | .
CCCCn1c(N)c(N(CC(C)C)C(=O)c2ccc(OCC3CCCO3)cc2)c(=O)[nH]c1=O (stereo not given) | - | - | - | - | - | - | . | .
NC(=O)C1CC(=O)N(c2ccc(OCc3ccc(Cl)cc3)cc2)C1 (stereo not given) | 20 | - | - | - | - | - | - | -
CC1C(=O)Nc2ccccc2N1C(=O)c1ccc(Cl)c(Cl)c1 (stereo not given) | - | - | - | - | - | - | . | .
O=C1Nc2ccccc2CCc2ccccc21 | - | - | - | - | - | - | . | .
Cc1ccc(NC(=O)Cn2cccc2C2=NC(c3ccccc3)CO2)cc1C (stereo not given) | 21 | - | - | - | - | - | - | -
NC(c1csc(Nc2cc(NCc3ccco3)ncn2)n1)c1ccccc1Cl (stereo not given) | 23 | - | . | . | - | . | - | -
Cc1ccc2sc(C)[n+](CCC(C)S(=O)(=O)[O-])c2c1 (stereo not given) | 20 | - | - | - | - | - | - | -
CCOC(=O)C1=C(C)N(C)C(=S)NC1c1ccccc1Cl (stereo not given) | 21 | - | - | - | - | - | - | -
CC(C)NC(=S)NC(c1ccccc1)(c1ccccc1)c1ccccc1 | 22 | - | - | - | - | - | 29 | -
C=CCN1C(=O)[C@H](CC(=O)N2CCSCC2)[C@@]2(C(=O)OCC)CCCC=C12 | - | - | . | . | - | . | . | .
CCC(=O)NC(=S)Nc1ccc(OC)cc1OC | 21 | - | - | - | - | - | - | -
CCCCNC(=O)c1c(N)[nH]c(C(=O)c2ccccc2)c1-c1ccccn1 | 19 | - | . | . | - | . | - | -
Cc1ccc(-n2c(SCC(=O)NNC(=S)Nc3ccccc3)nc3ccccc3c2=O)cc1 | 30 | - | - | - | - | - | 26 | -
O=C(c1ccc(F)cc1)N1CCC(C(=O)N2CCN(S(=O)(=O)c3cccc([N+](=O)[O-])c3)CC2)CC1 | - | - | - | - | - | - | . | .
CCCC[C@@H]1C(=O)N2N=Cc3cc(C)c(C)cc3[C@H]2N2N=Cc3cc(C)c(C)cc3[C@@H]12 | 20 | - | . | . | - | . | - | -
Cc1cccc(/C=N/NC(=O)c2c(-c3ccccc3)noc2C)c1O | 34 | - | - | - | - | - | - | -
Nc1cccc(Nc2nc(OC(C(F)(F)F)C(F)(F)F)nc(OC(C(F)(F)F)C(F)(F)F)n2)c1 | 28 | - | - | - | - | - | 31 | - | 535nm interf DR=-
Cc1ccc(NC(=S)NNC(=O)CSc2nc3ccccc3c(=O)n2-c2ccc(Cl)cc2)cc1 | 29 | - | . | . | - | . | 24 | -
CCN(CC)c1ccc(C(=C2C=CC(=[N+](CC)CC)C=C2)c2ccccc2)cc1 | 63 | - | . | . | - | - | 75 | -
COc1cc([N+](=O)[O-])c(OC)cc1SCc1n[nH]c(=S)n1-c1ccc(F)cc1 | 22 | - | - | - | - | - | 36 | -

From PubChem BioAssay
